{"data": "Experimental data from different studies", "effect on": "cell growth or viability"}
{"SMILES": "CC(C)[C@@H]1NC(=O)[C@H](Cc2c[nH]cn2)NC1=O", "cell line": "ASPC1", "assay": "SRB", "IC50": "> 15 µM"}
{"SMILES": "O=C1CS/C(=N\\c2cc(C(F)(F)F)ccc2-c2nnc(N3C(=O)CS/C3=N\\c3ccc(-c4ccccc4)cc3)s2)N1c1ccc(-c2ccccc2)cc1", "cell line": "WI-38", "assay": "MTT", "IC50": "94.7 µM"}
{"SMILES": "CCCCC(=O)Nc1ccc(-c2ccc3ncn(CCF)c(=O)c3c2)cn1", "cell line": "HCC827", "assay": "CCK-8", "conditions": "72 h", "IC50": "0.36 µM"}
{"SMILES": "Cc1cccc([N+](=O)[O-])c1N=C1SCC(=O)N1c1nnc(-c2ccc(C(F)(F)F)cc2N=C2SCC(=O)N2c2c(C)cccc2[N+](=O)[O-])s1", "cell line": "WI-38", "assay": "MTT", "IC50": "67.5 µM"}
{"SMILES": "Nc1c([I+]c2ccccc2)c(=O)oc2ccccc12", "cell line": "HaCaT", "assay": "MTT", "conditions": "48 h", "IC50": "65.4 µM"}
{"SMILES": "CCCn1cnc2ccc(-c3ccc(NC(=O)CC4CC4)nc3)cc2c1=O", "cell line": "HCC827", "assay": "CCK-8", "conditions": "72 h", "IC50": "0.91 µM"}
{"SMILES": "OCc1ccc(-c2nn(Cc3ccncc3)c3cccnc23)o1", "cell line": "HuCCT-1", "assay": "ATP luminescence", "IC50": "> 46 µM"}
{"SMILES": "CC(C)C(=O)Nc1ccc([N+](=O)[O-])c(C(F)(F)F)c1", "cell line": "HaCaT", "assay": "MTS", "conditions": "48 h", "IC50": "> 100 µM"}
{"SMILES": "COc1cc(C2C3=C(COC3=O)N(CCO)c3cc4c(cc32)CCC4)cc(OC)c1OC (stereo not shown)", "cell line": "E0771", "assay": "ATP luminescence", "conditions": "48 h", "IC50": "0.039 µM"}
{"SMILES": "CCCCCC(=O)Nc1ccc(-c2ccc3ncn(CCC)c(=O)c3c2)cn1", "cell line": "HCC827", "assay": "CCK-8", "conditions": "72 h", "IC50": "0.16 µM"}
{"SMILES": "NCc1ccc(-c2nn(Cc3ccccc3)c3ccccc23)o1", "cell line": "HuCCT-1", "assay": "ATP luminescence", "IC50": "> 46 µM"}
{"SMILES": "O=C1CS/C(=N\\c2cc(C(F)(F)F)ccc2-c2nnc(N3C(=O)CS/C3=N\\c3ccc(Cl)cc3)s2)N1c1ccc(Cl)cc1", "cell line": "WI-38", "assay": "MTT", "IC50": "49.2 µM"}
{"SMILES": "CCCn1cnc2ccc(-c3ccc(NC(=O)c4ccccc4)nc3)cc2c1=O", "cell line": "HCC827", "assay": "CCK-8", "conditions": "72 h", "IC50": "0.1 µM"}
{"SMILES": "COc1cccc2c1C(=O)c1c(O)c3c(c(O)c1C2=O)C[C@@](O)(C(=O)CO)C[C@@H]3O[C@H]1C[C@H](N)[C@H](O)[C@H](C)O1", "cell line": "HuCCT-1", "conditions": "96 h", "IC50": "0.0249 µM"}
{"SMILES": "COc1cccc2c1C(=O)c1c(O)c3c(c(O)c1C2=O)C[C@@](O)(C(=O)CO)C[C@@H]3O[C@H]1C[C@H](N)[C@H](O)[C@H](C)O1", "cell line": "HaCaT", "assay": "MTT", "conditions": "72 h", "IC50": "0.3 µM"}
{"SMILES": "CCCCn1cnc2ccc(-c3ccc(NC(=O)Nc4ccc(CC)cc4)nc3)cc2c1=O", "cell line": "HCC827", "assay": "CCK-8", "conditions": "72 h", "IC50": "> 10 µM"}
{"SMILES": "OCc1ccc(-c2nn(Cc3ccncc3)c3ccccc23)o1", "cell line": "HuCCT-1", "assay": "ATP luminescence", "IC50": "> 46 µM"}
{"SMILES": "CCCCC(=O)Nc1ccc(-c2ccc3ncn(CC4CC4)c(=O)c3c2)cn1", "cell line": "HCC827", "assay": "CCK-8", "conditions": "72 h", "IC50": "0.056 µM"}
{"SMILES": "O=C1CS/C(=N\\c2cc(C(F)(F)F)ccc2-c2nnc(N3C(=O)CS/C3=N\\c3cccc(Cl)c3)s2)N1c1cccc(Cl)c1", "cell line": "WI-38", "assay": "MTT", "IC50": "47.1 µM"}
